Data published in ChEMBL document CHEMBL4422663, “Suppression of Tumor Growth and Metastases by Targeted Intervention in Urokinase Activity with Cyclic Peptides” (J Med Chem, 2019).
Active and inactive are the calls of the source. The rule behind the calls is not given here. Positions of bridges follow the written chain, without caps; N, C: chain ends. Residues, ends and D or L forms follow the SMILES beside them.

How the values were obtained:
[1] = molecular target: Plasminogen (Homo sapiens, UniProt P00747); experiment: Inhibition of human plasmin preincubated for 15 mins followed by chromogenic substrate addition
Plasminogen, sequence (P00747 97-580 limits assumed): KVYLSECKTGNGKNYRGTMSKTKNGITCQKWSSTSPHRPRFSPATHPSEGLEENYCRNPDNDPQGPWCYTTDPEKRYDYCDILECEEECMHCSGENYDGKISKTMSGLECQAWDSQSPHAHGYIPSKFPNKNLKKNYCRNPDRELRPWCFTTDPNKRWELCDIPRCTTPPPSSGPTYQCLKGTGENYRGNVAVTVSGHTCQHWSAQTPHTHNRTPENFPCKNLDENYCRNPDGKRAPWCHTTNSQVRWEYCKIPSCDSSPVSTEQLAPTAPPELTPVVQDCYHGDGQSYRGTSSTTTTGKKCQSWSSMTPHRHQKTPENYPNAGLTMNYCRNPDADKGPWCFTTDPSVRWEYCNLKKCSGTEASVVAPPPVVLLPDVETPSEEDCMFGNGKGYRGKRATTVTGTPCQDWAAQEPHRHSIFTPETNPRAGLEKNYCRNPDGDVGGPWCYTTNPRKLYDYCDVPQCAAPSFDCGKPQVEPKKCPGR
Plasminogen, sequence (P00747 581-810 limits assumed): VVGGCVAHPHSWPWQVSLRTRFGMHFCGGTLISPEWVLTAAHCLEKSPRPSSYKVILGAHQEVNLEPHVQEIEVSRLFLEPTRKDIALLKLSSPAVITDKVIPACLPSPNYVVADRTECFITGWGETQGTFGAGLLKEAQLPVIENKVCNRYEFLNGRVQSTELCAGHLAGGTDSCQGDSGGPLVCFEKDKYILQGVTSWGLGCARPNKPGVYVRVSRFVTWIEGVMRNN

[2] = molecular target: Plasma kallikrein (Homo sapiens, UniProt P03952); experiment: Inhibition of human plasma kallikrein preincubated for 15 mins followed by chromogenic substrate addition
Plasma kallikrein (Homo sapiens, UniProt P03952), sequence (P03952 20-390 limits assumed): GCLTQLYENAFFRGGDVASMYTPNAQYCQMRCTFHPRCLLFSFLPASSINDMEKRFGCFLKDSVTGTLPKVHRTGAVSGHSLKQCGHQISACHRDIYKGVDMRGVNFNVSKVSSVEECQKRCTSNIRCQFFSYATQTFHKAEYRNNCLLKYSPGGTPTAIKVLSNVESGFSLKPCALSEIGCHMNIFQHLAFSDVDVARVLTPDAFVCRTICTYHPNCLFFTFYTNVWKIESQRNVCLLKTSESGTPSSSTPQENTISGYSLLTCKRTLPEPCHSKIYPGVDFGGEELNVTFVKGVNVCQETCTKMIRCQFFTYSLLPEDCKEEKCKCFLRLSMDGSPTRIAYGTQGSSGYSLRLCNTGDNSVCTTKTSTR
Plasma kallikrein (Homo sapiens, UniProt P03952), sequence (P03952 391-638 limits assumed): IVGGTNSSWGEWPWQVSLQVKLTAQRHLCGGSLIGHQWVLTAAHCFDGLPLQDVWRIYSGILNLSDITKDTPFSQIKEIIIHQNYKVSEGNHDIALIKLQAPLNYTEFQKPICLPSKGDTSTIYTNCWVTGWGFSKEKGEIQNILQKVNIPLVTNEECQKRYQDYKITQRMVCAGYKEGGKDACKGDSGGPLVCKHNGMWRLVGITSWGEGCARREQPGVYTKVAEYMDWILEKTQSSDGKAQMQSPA

[3] = molecular target: T1, Urokinase-type plasminogen activator (Mus musculus, UniProt P06869); experiment: Inhibition of uPA in presence of 75% mouse […] measured immediately
T1 sequence (P06869 21-178 limits assumed): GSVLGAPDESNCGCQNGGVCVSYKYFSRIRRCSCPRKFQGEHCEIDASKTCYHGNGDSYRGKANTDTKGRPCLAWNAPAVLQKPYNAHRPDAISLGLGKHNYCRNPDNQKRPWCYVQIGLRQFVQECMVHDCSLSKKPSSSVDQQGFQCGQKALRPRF
T1 sequence (P06869 180-433 limits assumed): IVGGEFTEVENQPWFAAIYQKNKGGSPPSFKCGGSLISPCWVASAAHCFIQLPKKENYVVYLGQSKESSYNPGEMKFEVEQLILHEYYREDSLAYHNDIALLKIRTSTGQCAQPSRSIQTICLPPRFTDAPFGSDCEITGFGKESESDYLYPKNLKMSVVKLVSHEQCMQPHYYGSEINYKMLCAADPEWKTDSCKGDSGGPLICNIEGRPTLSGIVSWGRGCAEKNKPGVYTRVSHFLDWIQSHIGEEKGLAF
Method in brief: (§1)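 Peptide was preincubated in 75% murine plasma for 0–24 h (sampled at 0, 2, 8 and 24 h). Residual uPA-inhibitory activity was then measured and expressed as IC50.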

[4] = molecular target: Urokinase-type plasminogen activator (Mus musculus) (UniProt P06869); experiment: Potency index, ratio of Ki for LD1 to Ki for test compound for inhibition of mouse uPA preincubated for 15 mins followed by chromogenic substrate addition
Urokinase-type plasminogen activator (Mus musculus), sequence (P06869 21-178 limits assumed): as the sequence (P06869 21-178 limits assumed) above
Urokinase-type plasminogen activator (Mus musculus), sequence (P06869 180-433 limits assumed): as the sequence (P06869 180-433 limits assumed) above

[5] = molecular target: T2, Suppressor of tumorigenicity 14 protein (Homo sapiens, UniProt Q9Y5Y6); experiment: Inhibition of human matriptase preincubated for 15 mins followed by chromogenic substrate addition
T2 sequence (Q9Y5Y6 whole entry): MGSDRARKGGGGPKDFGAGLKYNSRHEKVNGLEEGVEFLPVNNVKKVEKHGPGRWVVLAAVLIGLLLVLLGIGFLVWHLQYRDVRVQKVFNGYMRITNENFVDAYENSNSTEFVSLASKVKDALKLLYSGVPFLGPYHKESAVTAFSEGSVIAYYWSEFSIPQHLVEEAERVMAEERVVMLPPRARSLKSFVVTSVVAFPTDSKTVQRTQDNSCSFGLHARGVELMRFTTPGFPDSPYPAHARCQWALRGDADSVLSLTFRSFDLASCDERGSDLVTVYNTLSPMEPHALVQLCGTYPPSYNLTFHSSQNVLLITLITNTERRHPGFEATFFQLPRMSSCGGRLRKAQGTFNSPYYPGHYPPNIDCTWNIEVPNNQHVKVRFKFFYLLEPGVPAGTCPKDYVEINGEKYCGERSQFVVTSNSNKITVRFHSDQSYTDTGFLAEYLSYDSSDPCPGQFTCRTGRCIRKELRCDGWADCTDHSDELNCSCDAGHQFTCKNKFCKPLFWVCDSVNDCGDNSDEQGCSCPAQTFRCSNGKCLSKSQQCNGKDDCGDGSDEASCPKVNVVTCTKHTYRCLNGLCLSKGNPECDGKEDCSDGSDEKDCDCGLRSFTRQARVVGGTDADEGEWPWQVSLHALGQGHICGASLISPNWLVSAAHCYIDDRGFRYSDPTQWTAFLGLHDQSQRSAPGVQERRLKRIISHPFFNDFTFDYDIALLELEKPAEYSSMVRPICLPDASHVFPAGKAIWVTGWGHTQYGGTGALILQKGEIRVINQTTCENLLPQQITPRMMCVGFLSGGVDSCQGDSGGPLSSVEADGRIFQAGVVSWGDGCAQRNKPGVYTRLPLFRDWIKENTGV

[6] = molecular target: T1, Urokinase-type plasminogen activator; experiment: Inhibition of mouse uPA preincubated for 15 mins followed by chromogenic substrate addition
[7] = Toxicity in Balb/c mouse allografted with mouse CT26 cells assessed as effect on body weight at 1.13 to 11.3 mg/kg, ip administered daily for 15 days; format: organism-based; settings: in vivo, 360 h
[8] = molecular target: Tissue-type plasminogen activator (Homo sapiens, UniProt P00750); experiment: Inhibition of human tissue-type plasminogen activator preincubated for 15 mins followed by chromogenic substrate addition
Tissue-type plasminogen activator (Homo sapiens, UniProt P00750), sequence (P00750 whole entry): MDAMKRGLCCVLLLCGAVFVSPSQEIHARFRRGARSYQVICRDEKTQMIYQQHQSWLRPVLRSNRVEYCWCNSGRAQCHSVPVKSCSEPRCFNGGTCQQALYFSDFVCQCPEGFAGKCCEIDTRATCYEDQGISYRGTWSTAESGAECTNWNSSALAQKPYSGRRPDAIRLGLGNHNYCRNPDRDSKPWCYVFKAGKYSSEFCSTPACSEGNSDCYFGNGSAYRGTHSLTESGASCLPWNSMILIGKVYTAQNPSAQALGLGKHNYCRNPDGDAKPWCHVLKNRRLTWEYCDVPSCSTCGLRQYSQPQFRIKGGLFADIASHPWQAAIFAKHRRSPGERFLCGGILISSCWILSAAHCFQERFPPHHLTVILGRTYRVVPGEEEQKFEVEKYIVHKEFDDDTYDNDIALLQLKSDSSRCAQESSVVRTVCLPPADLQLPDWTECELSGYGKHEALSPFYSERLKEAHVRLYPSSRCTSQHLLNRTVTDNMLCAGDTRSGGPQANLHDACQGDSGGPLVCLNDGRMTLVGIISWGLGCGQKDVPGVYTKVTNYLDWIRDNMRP

[9] = Inhibition of mouse trypsin preincubated for 15 mins followed by chromogenic substrate addition
[10] = Stability in 75% mouse plasma assessed as protease-mediated compound degradation measured within 8 hrs; format: ADME, cell-free; method in brief: as §1
[11] = molecular target: Prothrombin (Homo sapiens, UniProt P00734); experiment: Inhibition of human thrombin preincubated for 15 mins followed by chromogenic substrate addition
[12] = molecular target: Vitamin K-dependent protein C (Homo sapiens, UniProt P04070); experiment: Inhibition of human activated protein C preincubated for 15 mins followed by chromogenic substrate addition
Vitamin K-dependent protein C, sequence (P04070 43-197 limits assumed): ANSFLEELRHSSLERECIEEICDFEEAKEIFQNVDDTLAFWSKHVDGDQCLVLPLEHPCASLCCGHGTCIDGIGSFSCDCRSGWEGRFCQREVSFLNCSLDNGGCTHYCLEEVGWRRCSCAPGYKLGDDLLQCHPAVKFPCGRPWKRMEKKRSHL
Vitamin K-dependent protein C, sequence (P04070 212-461 limits assumed): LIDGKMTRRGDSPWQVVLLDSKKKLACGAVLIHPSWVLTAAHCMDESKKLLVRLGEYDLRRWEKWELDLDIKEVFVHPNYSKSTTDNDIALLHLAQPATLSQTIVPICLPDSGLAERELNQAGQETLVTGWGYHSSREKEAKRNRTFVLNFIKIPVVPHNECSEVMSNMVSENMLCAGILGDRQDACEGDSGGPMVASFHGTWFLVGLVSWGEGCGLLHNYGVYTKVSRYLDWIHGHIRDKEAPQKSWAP

[13] = system: CT26; experiment: Anti-tumor activity against GFP expressing mouse CT26 cells allografted in Balb/c mouse assessed as tumor growth inhibition at 11.3 mg/kg, ip administered daily for 15 days and measured on day 16 […]; format: functional; settings: read-out: TGI
Method in brief: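 CT-26 cells implanted subcutaneously in right flank of Balb/c mice; once tumors reached about 150~200 mm3, daily intraperitoneal dosing with peptide or saline for 15 days. Mice sacrificed on Day 16; tumors resected and weighed; tumor growth reduction relative to saline group.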

[14] = molecular target: Coagulation factor XI (Homo sapiens, UniProt P03951); experiment: Inhibition of human factor 11a preincubated for 15 mins followed by chromogenic substrate addition
Coagulation factor XI, sequence (P03951 19-387 limits assumed): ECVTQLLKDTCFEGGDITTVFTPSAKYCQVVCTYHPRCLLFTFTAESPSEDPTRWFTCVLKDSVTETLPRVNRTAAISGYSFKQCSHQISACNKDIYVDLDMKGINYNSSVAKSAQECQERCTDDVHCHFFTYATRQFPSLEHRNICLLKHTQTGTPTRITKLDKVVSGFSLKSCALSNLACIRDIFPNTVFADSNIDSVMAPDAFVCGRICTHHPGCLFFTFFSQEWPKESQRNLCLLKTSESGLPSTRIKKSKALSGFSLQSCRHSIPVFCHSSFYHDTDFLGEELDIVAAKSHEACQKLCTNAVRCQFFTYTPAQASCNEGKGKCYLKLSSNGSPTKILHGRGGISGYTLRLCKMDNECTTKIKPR
Coagulation factor XI, sequence (P03951 388-625 limits assumed): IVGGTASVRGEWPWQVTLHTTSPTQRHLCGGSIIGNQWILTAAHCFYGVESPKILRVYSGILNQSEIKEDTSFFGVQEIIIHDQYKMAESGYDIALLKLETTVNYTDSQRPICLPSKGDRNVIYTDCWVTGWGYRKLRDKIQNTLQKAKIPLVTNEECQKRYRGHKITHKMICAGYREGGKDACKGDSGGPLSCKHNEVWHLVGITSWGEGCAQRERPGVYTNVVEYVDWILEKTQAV

[15] = molecular target: Urokinase-type plasminogen activator (Homo sapiens, UniProt P00749); experiment: Inhibition of human uPA preincubated for 15 mins followed by chromogenic substrate addition
[16] = molecular target: Urokinase-type plasminogen activator (Mus musculus) (UniProt P06869); experiment: Inhibition of the intrinsic peri-cellular uPA in mouse CT26 cells assessed as reduction in cell invasion at 33 to 100 uM by Transwell invasion assay relative to control
[17] = molecular target: Urokinase-type plasminogen activator (Mus musculus) (UniProt P06869); experiment: Binding affinity to mouse uPA assessed as dissociation rate constant after 600 secs by SPR assay
[18] = molecular target: T1, Urokinase-type plasminogen activator; experiment: Binding affinity to mouse uPA by SPR assay
[19] = Stability in 75% mouse plasma assessed as protease-mediated compound degradation measured 24 hrs post dose; format: ADME, cell-free; method in brief: as §1
[20] = molecular target: Tissue-type plasminogen activator (Mus musculus, UniProt P11214); experiment: Inhibition of mouse tissue-type plasminogen activator preincubated for 15 mins followed by chromogenic substrate addition
Tissue-type plasminogen activator (Mus musculus, UniProt P11214), sequence (P11214 whole entry, the tested form may be a part): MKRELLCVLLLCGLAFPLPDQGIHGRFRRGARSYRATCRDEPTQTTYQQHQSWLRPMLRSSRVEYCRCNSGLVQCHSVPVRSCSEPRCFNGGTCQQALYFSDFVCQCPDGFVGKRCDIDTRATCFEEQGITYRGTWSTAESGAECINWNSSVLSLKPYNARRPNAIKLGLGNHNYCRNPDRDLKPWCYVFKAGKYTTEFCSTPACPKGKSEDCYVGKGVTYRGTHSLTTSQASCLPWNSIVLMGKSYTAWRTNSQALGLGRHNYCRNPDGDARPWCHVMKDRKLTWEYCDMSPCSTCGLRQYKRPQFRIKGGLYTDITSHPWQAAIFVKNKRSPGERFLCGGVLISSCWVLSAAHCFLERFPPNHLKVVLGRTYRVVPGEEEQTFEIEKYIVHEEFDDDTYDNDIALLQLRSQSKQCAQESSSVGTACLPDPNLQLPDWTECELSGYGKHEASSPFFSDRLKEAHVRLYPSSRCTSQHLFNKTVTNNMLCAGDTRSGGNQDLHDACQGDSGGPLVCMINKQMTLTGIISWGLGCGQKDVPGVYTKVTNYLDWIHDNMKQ

[21] = molecular target: T1, Urokinase-type plasminogen activator; experiment: Inhibition of mouse uPA serine protease domain preincubated for 15 mins followed by chromogenic substrate addition
[22] = system: CT26; experiment: Antimetastatic activity against GFP-fused mouse CT26 cells allografted in Balb/c mouse assessed as reduction in hyperplastic weights at 1.13 mg/kg, ip administered daily for 15 days by fluorescence-based assay; format: functional, organism-based
Method in brief: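 GFP-CT-26 cells (10^6) iv into male Balb/c, daily ip treatment Days 1–15, lungs resected and weighed at sacrifice on Day 16. Hyperplastic weight is lung weight minus the mean weight of lungs from non-implanted normal mice.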

[23] = molecular target: Plasma kallikrein (Mus musculus, UniProt P26262); experiment: Inhibition of mouse plasma kallikrein preincubated for 15 mins followed by chromogenic substrate addition
Plasma kallikrein (Mus musculus, UniProt P26262), sequence (P26262 20-390 limits assumed): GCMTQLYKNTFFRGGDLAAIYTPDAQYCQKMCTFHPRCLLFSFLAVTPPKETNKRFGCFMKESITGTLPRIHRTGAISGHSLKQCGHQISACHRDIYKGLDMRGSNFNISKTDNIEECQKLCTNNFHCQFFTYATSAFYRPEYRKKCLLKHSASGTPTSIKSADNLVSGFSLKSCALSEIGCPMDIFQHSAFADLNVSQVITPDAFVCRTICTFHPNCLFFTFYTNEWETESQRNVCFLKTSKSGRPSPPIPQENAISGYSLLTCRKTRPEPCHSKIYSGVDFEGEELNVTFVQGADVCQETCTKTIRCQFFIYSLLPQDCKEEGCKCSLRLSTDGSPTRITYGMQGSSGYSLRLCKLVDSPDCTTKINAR
Plasma kallikrein (Mus musculus, UniProt P26262), sequence (P26262 391-638 limits assumed): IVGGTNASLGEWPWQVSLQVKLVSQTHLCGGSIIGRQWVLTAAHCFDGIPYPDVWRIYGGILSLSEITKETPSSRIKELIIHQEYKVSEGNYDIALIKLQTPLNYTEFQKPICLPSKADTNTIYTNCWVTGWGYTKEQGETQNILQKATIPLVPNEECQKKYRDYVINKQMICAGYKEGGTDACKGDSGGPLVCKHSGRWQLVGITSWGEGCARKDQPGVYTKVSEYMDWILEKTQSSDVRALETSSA

[24] = molecular target: T1, Urokinase-type plasminogen activator; experiment: Binding affinity to mouse uPA expressed in HEK2936E cells by ITC assay
[25] = system: CT26; experiment: Antimetastatic activity against GFP-fused mouse CT26 cells allografted in Balb/c mouse assessed as reduction in tumor nodule numbers at 1.13 mg/kg, ip administered daily for 15 days by fluorescence-based assay; format: functional, organism-based
Method in brief: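 Male Balb/c mice received 10^6 GFP-CT-26 cells iv and daily ip dosing on Days 1–15. On Day 16, pleural-surface tumor nodules per lung were counted after soaking in formaldehyde.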

[26] = system: CT26; experiment: Antimetastatic activity against mouse CT26 cells allografted in Balb/c mouse assessed as prolongation of mouse survival time at 11.3 mg/kg, ip administered daily for 15 days; format: functional, organism-based

## CC[C@H](C)[C@@H]1NC(=O)[C@H](Cc2ccc(O)cc2)NC(=O)[C@H](CCCNC(=N)N)NC(=O)[C@H](CO)NC(=O)[C@H](Cc2ccc(O)cc2)NC(=O)[C@H](C)NC(=O)[C@@H]2CCCN2C(=O)[C@@H](N)CSSC[C@@H](C(=O)O)NC(=O)CNC1=O (H-CPAYSRYIGC-OH; disulfide 1-10)
[1]
  Ki: > 25 µM
[2]
  Ki: > 25 µM
[3]
  IC50: 0.0101 µM
[4]
  Ratio Ki: 81
[5]
  Ki: > 25 µM
[6]
  Ki: 0.0068 µM
[7]
  Activity: Non-Toxic
[8]
  Ki: > 25 µM
[9]
  Ki: 2.1 µM
[10]
  Stability: Stable
[11]
  Ki: > 25 µM
[12]
  Ki: > 25 µM
[13]
  inhibition in vivo at 11.3 mg/kg: 56.8%
[14]
  Ki: > 25 µM
[15]
  Ki: 0.34 µM
[16]
  inhibition: 70 to 80%
[17]
  K: 0.00066 s⁻¹
[18]
  Kd: 0.0024 µM
[19]
  Stability: Unstable
[20]
  Ki: > 25 µM
[21]
  Ki: 0.0153 µM
[22]
  Activity: inactive
[23]
  Ki: > 25 µM
[24]
  Kd: 0.0106 µM
[25]
  Activity: inactive
[26]
  Activity: inactive
